In ChEMBL document CHEMBL1154422, “First characterization of heterogeneous resistance to imipenem in invasive nontypeable Haemophilus influenzae isolates” (2007):
≈ marks a conversion by molar mass, not a printed value. Calls of active or inactive are those of the source. The calls are words filed in the database; no cut-off is given here.

Legend:
Haemophilus influenzae [1] = assay: Antimicrobial activity against imipenem-resistant invasive nontypeable Haemophilus influenzae isolate 183 by Etest; format: functional
Method in brief: (§1)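 Imipenem MIC read by Etest on Haemophilus test medium (HTM) agar following CLSI guidelines; inoculum about 3 × 10^8 to 4 × 10^8 CFU/ml. H. influenzae ATCC 49247 and ATCC 10211 served as quality controls. Interpretation used CLSI breakpoints. Strains were maintained on Vitox-supplemented chocolate agar at 37°C with 5% CO2.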

Haemophilus influenzae [2] = assay: Antimicrobial activity against Haemophilus influenzae Rd transformed with ftsI gene from imipenem-resistant invasive nontypeable Haemophilus influenzae isolate 183 by Etest; format: functional
Method in brief: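 Recipient strain Rd (ATCC 51907) was electroporated with the PCR-amplified full-length ftsI gene plus flanking DNA from strain 183, then selected on HTM agar with 4 μg/ml imipenem. Imipenem MIC was then read by Etest on HTM agar per CLSI, in triplicate on separate days, and reported as a range.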

Haemophilus influenzae [3] = assay: Antimicrobial activity against imipenem-susceptible Haemophilus influenzae Rd by Etest; format: functional
Method in brief: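 Etest MIC on HTM agar per CLSI, inoculum 3 × 10^8 to 4 × 10^8 CFU/ml, with strains grown on Vitox-supplemented chocolate agar at 37°C with 5% CO2. Imipenem and ampicillin MICs were tested in triplicate on separate days and reported as the range. ATCC 49247 and ATCC 10211 were the quality controls.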

Haemophilus influenzae [4] = assay: Antimicrobial activity against imipenem-susceptible invasive nontypeable Haemophilus influenzae isolate 187 by Etest; format: functional; method in brief: as §1
Haemophilus influenzae [5] = assay: Antimicrobial activity against imipenem-susceptible invasive nontypeable Haemophilus influenzae isolate 248 by Etest; format: functional; method in brief: as §1
Haemophilus influenzae [6] = assay: Antimicrobial activity against imipenem-resistant invasive nontypeable Haemophilus influenzae isolate 184 by Etest; format: functional; method in brief: as §1
Haemophilus influenzae [7] = assay: Antimicrobial activity against imipenem-susceptible invasive nontypeable Haemophilus influenzae isolate 251 by Etest; format: functional
Method in brief: (§2)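 Etest MIC on Haemophilus test medium (HTM) agar plates following CLSI guidelines, with a high inoculum (3 × 10^8 to 4 × 10^8 CFU/ml). Strains were maintained on Vitox-supplemented chocolate agar at 37°C with 5% CO2. H. influenzae ATCC 49247 and ATCC 10211 served as quality controls. Interpretation used CLSI breakpoints.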

Haemophilus influenzae [8] = assay: Antimicrobial activity against imipenem-susceptible invasive nontypeable Haemophilus influenzae isolate 244 by Etest; format: functional; method in brief: as §1
Haemophilus influenzae [9] = assay: Antimicrobial activity against imipenem-resistant invasive nontypeable Haemophilus influenzae isolate 183 by Etest in presence of 0.781 uM efflux pump inhibitor carbonyl cyanide m-chlorophenyl-hydrazone; format: functional, organism-based
Method in brief: (§3)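 CCCP was made up as a 100 mM DMSO stock and added to HTM agar at final 3.12, 1.56, 0.781 or 0.390 μM. Imipenem Etest was run on these plates per CLSI on HTM agar.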

Haemophilus influenzae [10] = assay: Antimicrobial activity against imipenem-resistant invasive nontypeable Haemophilus influenzae isolate 184 by Etest in presence of 0.781 uM efflux pump inhibitor carbonyl cyanide m-chlorophenyl-hydrazone; format: functional, organism-based; method in brief: as §3
Haemophilus influenzae [11] = assay: Antimicrobial activity against imipenem-resistant invasive nontypeable Haemophilus influenzae isolate 183 at 1.56 uM by Etest; format: functional, organism-based; method in brief: as §3
Haemophilus influenzae [12] = assay: Antimicrobial activity against imipenem-resistant invasive nontypeable Haemophilus influenzae isolate 183 by Etest in presence of 0.390 uM efflux pump inhibitor carbonyl cyanide m-chlorophenyl-hydrazone; format: functional, organism-based; method in brief: as §3
Haemophilus influenzae [13] = assay: Antimicrobial activity against imipenem-resistant invasive nontypeable Haemophilus influenzae isolate 183 by standard broth dilution method; format: functional
Method in brief: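 Imipenem MIC by CLSI standard broth dilution method; inoculum 5 × 10^5 CFU/ml.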

Haemophilus influenzae [14] = assay: Antimicrobial activity against imipenem-resistant invasive nontypeable Haemophilus influenzae isolate 184 by Etest in presence of 0.390 uM efflux pump inhibitor carbonyl cyanide m-chlorophenyl-hydrazone; format: functional, organism-based; method in brief: as §3
Haemophilus influenzae [15] = assay: Antimicrobial activity against imipenem-resistant invasive nontypeable Haemophilus influenzae isolate 184 by standard broth dilution method; format: functional
Method in brief: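 Broth dilution MIC per CLSI standard procedure. Inoculum 5 × 10^5 CFU/ml, lower than the Etest inoculum. Strain first grown on Vitox-supplemented chocolate agar at 37°C with 5% CO2. Beta-lactamase checked by nitrocefin stick test.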

Haemophilus influenzae [16] = assay: Antimicrobial activity against Haemophilus influenzae ATCC 10211 by Etest; format: functional; method in brief: as §2
Haemophilus influenzae [17] = assay: Antimicrobial activity against imipenem-resistant invasive nontypeable Haemophilus influenzae isolate 184 at 1.56 uM by Etest; format: functional, organism-based; method in brief: as §3

Structure (SMILES)	MIC (Haemophilus influenzae [1])	MIC (Haemophilus influenzae [2])	MIC (Haemophilus influenzae [3])	MIC (Haemophilus influenzae [4])	MIC (Haemophilus influenzae [5])	MIC (Haemophilus influenzae [6])	MIC (Haemophilus influenzae [7])	MIC (Haemophilus influenzae [8])	Activity (Haemophilus influenzae [9])	Activity (Haemophilus influenzae [10])	Activity (Haemophilus influenzae [11])	Activity (Haemophilus influenzae [12])	MIC (Haemophilus influenzae [13])	Activity (Haemophilus influenzae [14])	MIC (Haemophilus influenzae [15])	MIC (Haemophilus influenzae [16])	Activity (Haemophilus influenzae [17])
CO/N=C(\C(=O)N[C@@H]1C(=O)N2C(C(=O)O)=C(CSc3nc(=O)c(O)nn3C)CS[C@H]12)c1csc(N)n1 [CEFTRIAXONE]	0.032 µg/mL (≈ 0.0577 µM)	< 0.016 µg/mL	< 0.016 µg/mL														
CO/N=C(\C(=O)N[C@@H]1C(=O)N2C(C(=O)O)=C(COC(C)=O)CS[C@H]12)c1csc(N)n1 [CEFOTAXIME]	0.047 µg/mL (≈ 0.103 µM)		0.5 µg/mL (≈ 1.1 µM)	0.047 µg/mL (≈ 0.103 µM)	0.016 µg/mL (≈ 0.0351 µM)	0.125 µg/mL (≈ 0.274 µM)	0.016 µg/mL (≈ 0.0351 µM)	0.016 µg/mL (≈ 0.0351 µM)									
CC1(C)S[C@@H]2[C@H](NC(=O)[C@H](N)c3ccccc3)C(=O)N2[C@H]1C(=O)O [AMPICILLIN]	0.75 µg/mL (≈ 2.15 µM)	0.38 µg/mL (≈ 1.09 µM)	0.064 µg/mL (≈ 0.183 µM)	0.19 µg/mL (≈ 0.544 µM)	0.125 µg/mL (≈ 0.358 µM)	0.5 µg/mL (≈ 1.43 µM)	0.125 µg/mL (≈ 0.358 µM)	0.25 µg/mL (≈ 0.715 µM)									
C[C@@H](O)[C@H]1C(=O)N2C(C(=O)O)=C(SCCNC=N)C[C@H]12 [IMIPENEM ANHYDROUS]	≥ 32 µg/mL	4 µg/mL (≈ 13.4 µM)	0.38 µg/mL (≈ 1.27 µM)	1.5 µg/mL (≈ 5.01 µM)	0.25 µg/mL (≈ 0.835 µM)	≥ 32 µg/mL	0.5 µg/mL (≈ 1.67 µM)	0.5 µg/mL (≈ 1.67 µM)	Active	Active	inactive	Active	2 µg/mL (≈ 6.68 µM)	Active	1 µg/mL (≈ 3.34 µM)	1.5 µg/mL (≈ 5.01 µM)	inactive
O=C(N[C@H](CO)[C@H](O)c1ccc([N+](=O)[O-])cc1)C(Cl)Cl [CHLORAMPHENICOL]	0.38 µg/mL (≈ 1.18 µM)			0.38 µg/mL (≈ 1.18 µM)	0.38 µg/mL (≈ 1.18 µM)	0.5 µg/mL (≈ 1.55 µM)	0.25 µg/mL (≈ 0.774 µM)	0.38 µg/mL (≈ 1.18 µM)									
